Source: article PMC3383288 (International Journal of Nanomedicine, 2012)

Assays:
[1] = Toxicity dose-finding study in nude mice; type: in vivo
[2] = Tissue distribution in tumor-bearing mice; type: in vivo, nude mice; conditions: for AUC of DTX: native DTX 10 mg/kg
Outline: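 Female nude mice bearing subcutaneous xenografts (cells in 50% Matrigel) got a single iv dose when tumors reached about 400 mm3. Free drug was sampled at 0.083, 1, 6, 24 and 48 h (n = 3 per time). Heart blood was taken under ether into heparin, and plasma was spun at 4°C. Organs were rinsed, stored at −30°C and homogenized 25% w/w in PBS pH 7.4. Drug was quantified by reversed-phase HPLC at 40°C.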

[3] = system: MDA-MB-231 human breast tumor; experiment: MDA-MB-231 human breast tumor xenograft model; type: in vivo, nude mice
Outline: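 3 × 10^6 cells in 50% Matrigel were injected subcutaneously into the backs of female 5-week-old nude mice. Dosing started on day 0: three tail-vein iv injections at 4-day intervals, with an untreated control group. Tumor volume and body weight were tracked. Points are means of seven mice with standard error.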

[4] = system: OCUM-2MLN human scirrhous gastric carcinoma; experiment: OCUM-2MLN orthotopic scirrhous gastric carcinoma model; type: in vivo, nude mice; conditions: DTX 10 mg/kg; data not shown
[5] = Toxicology studies in mice; type: in vivo, mice (Crlj:CD1 (ICR)); conditions: for ALT / AST / CRE / UN: native DTX 10 mg/kg iv x3 at 4-day intervals, one mouse
Outline: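 Male Crlj:CD1 (ICR) mice (n = 10) received iv dosing three times at 4-day intervals, and condition and body weight were followed for 49 days. Mice were killed one at a time for blood collection and autopsy, including macroscopic review of liver and bone marrow. AST, ALT, creatinine and urea nitrogen were run on a clinical chemistry analyzer, with hematology on an automated analyzer.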

[6] = Toxicology study in cynomolgus monkeys; type: in vivo
Outline: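 Male cynomolgus monkeys aged 3–4 years (2.5–3.7 kg, n = 3) were dosed iv three times at 2-week intervals. Food consumption, general condition and body weight were followed for 42 days. White blood cell and neutrophil counts were monitored. Values are means of three monkeys with standard deviation.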

[7] = once-every-3-week schedule; cited from earlier work
advanced gastric cancer = conditions: monotherapy, patients with advanced gastric cancer; cited from earlier work
[8] = native DTX 3 mg/kg iv three times at 2-week intervals

SMILES: CC(=O)O[C@@]12CO[C@@H]1C[C@H](O)[C@@]1(C)C(=O)[C@H](O)C3=C(C)[C@@H](OC(=O)[C@H](O)[C@@H](NC(=O)OC(C)(C)C)c4ccccc4)C[C@@](O)([C@@H](OC(=O)c4ccccc4)[C@H]21)C3(C)C [Native DTX, Docetaxel]
- MTD converted to human equivalent ([1]; mouse MTD 10 mg/kg, three times at 4-day intervals): 30.3 mg/m^2
- body weight change ([1]; native DTX 15 mg/kg vs less than 15 mg/kg, iv three times every 4 days): significant decrease in body weight
- AUC of DTX ([2]; Heart): 9.5 μg/g or mL · h
- AUC of DTX ([2]; Kidney): 44.2 μg/g or mL · h
- AUC of DTX ([2]; Liver): 40.1 μg/g or mL · h
- AUC of DTX ([2]; Lung): 13.6 μg/g or mL · h
- AUC of DTX ([2]; Plasma): 6.7 μg/g or mL · h
- AUC of DTX ([2]; Spleen): 27.3 μg/g or mL · h
- AUC of DTX ([2]; Tumor): 12.6 μg/g or mL · h
- time DTX in plasma remained over 0.1 μg/mL ([2]; native DTX 10 mg/kg iv): less than 5 hours
- maximum body weight loss ([3]; native DTX 10 mg/kg iv x3, mice bearing MDA-MB-231 xenograft): approximately 10%
- effect on tumor growth ([3]; three injections at 4-day intervals, NC-6301 50 mg/kg, native DTX 10 mg/kg): transient and slight regression
- body weight loss compared with NC-6301 at the higher dose [4]: worse
- ALT ([5]; Day 1): 28 U/L
- AST ([5]; Day 1): 85 U/L
- CRE ([5]; Day 1): 0.07 mg/dL
- UN ([5]; Day 1): 26.1 mg/dL
- ALT ([5]; Day 7): 44 U/L
- AST ([5]; Day 7): 239 U/L
- CRE ([5]; Day 7): 0.17 mg/dL
- UN ([5]; Day 7): 27.1 mg/dL
- ALT ([5]; Day 10): 23 U/L
- AST ([5]; Day 10): 91 U/L
- CRE ([5]; Day 10): 0.14 mg/dL
- UN ([5]; Day 10): 25.4 mg/dL
- ALT ([5]; Day 14): 19 U/L
- AST ([5]; Day 14): 62 U/L
- CRE ([5]; Day 14): 0.20 mg/dL
- UN ([5]; Day 14): 30.5 mg/dL
- ALT ([5]; Day 21): 24 U/L
- AST ([5]; Day 21): 71 U/L
- CRE ([5]; Day 21): 0.12 mg/dL
- UN ([5]; Day 21): 20.0 mg/dL
- ALT ([5]; Day 28): 22 U/L
- AST ([5]; Day 28): 65 U/L
- CRE ([5]; Day 28): 0.15 mg/dL
- UN ([5]; Day 28): 41.4 mg/dL
- ALT ([5]; Day 35): 46 U/L
- AST ([5]; Day 35): 171 U/L
- CRE ([5]; Day 35): 0.12 mg/dL
- UN ([5]; Day 35): 28.0 mg/dL
- ALT ([5]; Day 42): 27 U/L
- AST ([5]; Day 42): 83 U/L
- CRE ([5]; Day 42): 0.11 mg/dL
- UN ([5]; Day 42): 22.1 mg/dL
- ALT ([5]; Day 49): 22 U/L
- AST ([5]; Day 49): 56 U/L
- CRE ([5]; Day 49): 0.12 mg/dL
- UN ([5]; Day 49): 23.5 mg/dL
- myelosuppression ([5]; NC-6301 50 mg/kg, native DTX 10 mg/kg, data not shown): mild and transient
- change in liver- or kidney-related blood test markers ([5]; three injections, NC-6301 50 mg/kg, native DTX 10 mg/kg, 49 days): No significant change
- adverse effects ([6]; native DTX 3 mg/kg): adverse effects including gastrointestinal symptoms
- additional weight lost compared with animals administered NC-6301 [6, 8]: up to 20%
- white blood cell count and neutrophil count [6, 8]: significantly decreased
- decrease in food consumption ([6]; native DTX 3 mg/kg, NC-6301 3 or 6 mg/kg, iv three times at 2-week intervals): critical decrease
- MTD in humans [7]: 100 mg/m^2
- response rate (advanced gastric cancer): 20%
